The source made the active and inactive calls.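 How the source made its calls, unless noted: active means viability at or under a set limit in both replicates, limit being median viability minus 3 SD (cut at about 48% in these data, passing the limit was not always enough); inconclusive means at or under the limit in just one replicate; inactive means at or above the limit in both replicates.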

viability, differential viability (reversal) and inhibition data for 19 compounds are collected here from PubChem BioAssay.

The nature of test [1]: reduced viability of SK-BR-3 breast cancer cells – cell-based, 24 h, human, pilot screen (AID 572;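 active means viability at or below 10% of carrier control in both of two separate runs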;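 further: compound exposure lasted between 18 and 24 h rather than exactly 24 h; 100% = carrier-treated control wells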). The following applies: SK-BR-3 viability, CellTiter-Glo luminescence, at 10 µM, stronger effect = lower value. On the technique in general: In ATP-based viability assays light output follows the ATP content of the culture.
Test [2] in a line: HUVEC growth inhibition – cell-based, human, primary screen (AID 575;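 active means viability at or below 30% in both replicate assays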;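 further: 100% = median of untreated cell wells with 0.1% DMSO on each plate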). The conditions noted are these: HUVEC proliferation, CellTiter-Glo luminescence, 72 h; at 10 µM; stronger effect = lower value. The method, boiled down: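 Test system – primary HUVEC, no more than 12 passages · Dosing – one dose, 10 µM final, 0.1% DMSO · Times – 72 h treatment at 37 °C · Measured by – ATP-based CellTiter-Glo luminescent read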

Test [3] can be described thus: H69AR cell proliferation blockers – human, duplicate replicates, primary screen (AID 580).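 Further: 100% = mean luminescence of untreated wells and 0% = no signal.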 The conditions noted are these: H69AR lung tumor cells viability, ATP luminescence, 72 h; at 10 µM; stronger effect = lower value.
Test [4] can be described thus: MRP1 drug-resistance reversers in H69AR cells – cell-based, doxorubicin co-treatment, pilot screen (AID 601;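 active means viability loss from added drug above about 55%, and viability with drug at most 40%, in both replicates, limit read from the data, passing the limit was not always enough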). The following applies: CellTiter-Glo, 72 h, at 10 µM; for differential viability (reversal): stronger effect = higher value.
The nature of test [5]: yeast transport mutant growth inhibition pilot in 384-well plates, post-Golgi transport modulator project (AID 636; in the data active means inhibition above about 31%). The conditions noted are these: absorbance 615 nm, about 18 h, stronger effect = higher value.
A short description of test [6]: growth suppression of yeast trafficking mutant, preliminary HTS, modulators of trafficking downstream of Golgi apparatus project, 1536-format plate, OD 615 nm (AID 637; in the data active means inhibition above about 30%). The conditions noted are these: yeast transport mutant growth, absorbance 615 nm, 18 h; stronger effect = higher value.
[7] abbreviates: H69AR cells + 2 uM doxorubicin, measured here: viability with 2 uM doxorubicin, stronger effect = lower value.
The mark [8] stands for this setting: H69AR cells, compound alone cytotoxicity.

As a reminder, the viability is a read-out of living cells in per cent, often relative to untreated cells. By inhibition is commonly meant the drop in the measured response relative to a control, in per cent. In the case of `Cc1nnc(SCCn2c(Br)nc3c2c(=O)n(C)c(=O)n3C)s1`, the viability was 95% (inactive) in test [1]; 106% (inactive) in test [2]; 98.2% (inactive) in test [3]; 97.5% in test [4] (setting [7]); 98.2% in test [4] (setting [8]). The differential viability (reversal) in test [4] (H69AR cells + 2 uM doxorubicin) is 0.705% (inactive). In addition, the inhibition is -1.76% (inactive) in test [5] and -5.09% (inactive) in test [6].
On to `CC1(C)CC(=O)CC(=Nc2ccc(C(=O)O)cc2)C1`, for which the viability in test [1] was 92% (inactive); in test [2], 97.3% (inactive); in test [3], 87.7% (inactive); in test [4] (setting [7]) it was 92.1%; in test [4] (setting [8]) it was 87.7%. Moreover, the differential viability (reversal) in test [4] (H69AR cells + 2 uM doxorubicin) is -4.41% (inactive). The inhibition in test [5] was -3.64% (inactive); in test [6], -0.16% (inactive).
With `CCN(CC)S(=O)(=O)c1ccc(NC(=O)c2cccc3c2C(=O)N(CCOC)C3)cc1`, the viability in test [1] is 119% (inactive); in test [2] it was 109% (inactive); in test [3] it was 94.4% (inactive); in test [4] (setting [7]), 85.2%; in test [4] (setting [8]), 94.4%. The differential viability (reversal) in test [4] (H69AR cells + 2 uM doxorubicin) is 9.21% (inactive). Moreover, the values for the inhibition in test [5] and in test [6] were -9.73% (inactive) and -5.45% (inactive), respectively.
In the case of `CC(=O)NC(C)C(=O)OCc1ccc(Cl)cc1Cl` (configuration not stated), the viability in test [1] is 66% (inactive); in test [2] it was 99.5% (inactive); in test [3] it was 103% (inactive); in test [4] (setting [7]), 95.2%; in test [4] (setting [8]), 103%. The differential viability (reversal) in test [4] (H69AR cells + 2 uM doxorubicin) was 7.35% (inactive). Also, the inhibition in test [5] was -4.79% (inactive); in test [6] it was -1.27% (inactive).
Take `CCOc1cc(C2C(C#N)=C(N)Oc3n[nH]c(CC)c32)ccc1OCCN1CCOCC1` (configuration not stated): the viability was 87% (inactive) in test [1]; 95.6% (inactive) in test [2]; 110% (inactive) in test [3]; 99% in test [4] (setting [7]); 110% in test [4] (setting [8]). For the same compound, the differential viability (reversal) in test [4] (H69AR cells + 2 uM doxorubicin) was 11% (inactive). For the same compound, the inhibition is 0.27% (inactive) in test [5] and 0.32% (inactive) in test [6].
Take `CCOc1ccc2[nH]c(O)c(NC(C)=O)c2c1`: the viability in test [1] is 95% (inactive); in test [2] it was 100% (inactive); in test [3], 94.8% (inactive); in test [4] (setting [7]), 94.1%; in test [4] (setting [8]), 94.8%. The differential viability (reversal) in test [4] (H69AR cells + 2 uM doxorubicin) was 0.61% (inactive). The inhibition in test [5] is -4.86% (inactive); in test [6] it was 0.91% (inactive).
On to `N#CCOc1nc(N2CCOCC2)nc(N2CCOCC2)n1`, for which the viability in test [1] was 99% (inactive); in test [2] it was 96.6% (inactive); in test [3], 90.8% (inactive); in test [4] (setting [7]) it was 91.8%; in test [4] (setting [8]), 90.8%. For the same compound, the differential viability (reversal) in test [4] (H69AR cells + 2 uM doxorubicin) was -0.985% (inactive). Moreover, the inhibition is -7.3% (inactive) in test [5] and -2.73% (inactive) in test [6].
Regarding `CN(C)CCCN1c2ccccc2CCc2ccc(Cl)cc21`, the viability was 78% (inactive) in test [1]; 5.55% (active) in test [2]; 65.2% (inactive) in test [3]; 53.2% in test [4] (setting [7]); 65.2% in test [4] (setting [8]). Besides, the differential viability (reversal) in test [4] (H69AR cells + 2 uM doxorubicin) is 12% (inactive). Further, the inhibition is -0.26% (inactive) in test [5] and 1.17% (inactive) in test [6].
Turning to `c1ccc(-c2ccc(C(c3ccccc3)n3ccnc3)cc2)cc1` (configuration not stated), the viability was 140% (inactive) in test [1]; 74.3% (inactive) in test [2]; 63.3% (inactive) in test [3]; 66% in test [4] (setting [7]); 63.3% in test [4] (setting [8]). Also, the differential viability (reversal) in test [4] (H69AR cells + 2 uM doxorubicin) was -2.76% (inactive). In addition, the inhibition in test [5] and in test [6] was 100% (active) throughout.
Turning to `CN1C(C(=O)Nc2ccccn2)=C(O)c2ccccc2S1(=O)=O`, the viability in test [1] is 115% (inactive); in test [2], 94.7% (inactive); in test [3], 101% (inactive); in test [4] (setting [7]), 87.7%; in test [4] (setting [8]), 101%. For the same compound, the differential viability (reversal) in test [4] (H69AR cells + 2 uM doxorubicin) is 13.4% (inactive). Besides, the values for the inhibition in test [5] and in test [6] were 0.39% (inactive) and -0.83% (inactive), respectively.
Consider `O=C(Nc1ccc2c(c1)OCO2)N1CCN(c2ncccn2)CC1`, for which the viability in test [1] is 126% (inactive); in test [2] it was 106% (inactive); in test [3], 85.5% (inactive); in test [4] (setting [7]), 108%; in test [4] (setting [8]), 85.5%. Moreover, the differential viability (reversal) in test [4] (H69AR cells + 2 uM doxorubicin) is -22.1% (inactive). Besides, the inhibition was -8.49% (inactive) in test [5] and -1.64% (inactive) in test [6].
For `COc1cc2c(cc1OC)CN(CC(=O)Nc1cccc(C)c1)CC2`, the viability in test [1] is 117% (inactive); in test [2], 90.4% (inactive); in test [3], 93.1% (inactive); in test [4] (setting [7]), 83.9%; in test [4] (setting [8]), 93.1%. In addition, the differential viability (reversal) in test [4] (H69AR cells + 2 uM doxorubicin) is 9.21% (inactive). The inhibition in test [5] is 0.14% (inactive); in test [6], -7.9% (inactive).
`COc1ccc(/C(O)=C2\C(=O)C(=O)N(c3cc(C)on3)C2c2ccccc2OC)cc1` (configuration not stated): the viability in test [1] is 105% (inactive); in test [2], 101% (inactive); in test [3], 78.5% (inactive); in test [4] (setting [7]), 85.3%; in test [4] (setting [8]), 78.5%. The differential viability (reversal) in test [4] (H69AR cells + 2 uM doxorubicin) was -6.79% (inactive). Besides, the inhibition in test [5] is -8.27% (inactive); in test [6], -5.09% (inactive).
For `COc1ccccc1-c1nnc(NC(=O)c2ccc(S(=O)(=O)N(C)Cc3ccccc3)cc2)o1`, the viability is 85% (inactive) in test [1]; 23.9% (active) in test [2]; 19.2% (active) in test [3]; 44.3% in test [4] (setting [7]); 19.2% in test [4] (setting [8]). Also, the differential viability (reversal) in test [4] (H69AR cells + 2 uM doxorubicin) is -25.1% (inactive). In addition, the results for the inhibition in test [5] and in test [6] were 1.3% (inactive) and 6.56% (inactive), respectively.
For the compound `Cc1cc(C)n(CC(=O)NC2CCCCC2)n1`, the viability is 113% (inactive) in test [1]; 114% (inactive) in test [2]; 98% (inactive) in test [3]; 85.3% in test [4] (setting [7]); 98% in test [4] (setting [8]). In addition, in test [4] (H69AR cells + 2 uM doxorubicin), the differential viability (reversal) was 12.7% (inactive). In addition, the figures for the inhibition in test [5] and in test [6] were -8.49% (inactive) and 0.32% (inactive), respectively.
As to `Cc1nc2nc(-c3cccnc3)nn2c(C)c1Cl`, the viability in test [1] is 109% (inactive); in test [2], 87.4% (inactive); in test [3], 102% (inactive); in test [4] (setting [7]), 89.2%; in test [4] (setting [8]), 102%. In addition, the differential viability (reversal) in test [4] (H69AR cells + 2 uM doxorubicin) was 12.9% (inactive). Further, the inhibition is -3.78% (inactive) in test [5] and -3.27% (inactive) in test [6].
With `CCn1c(Cc2ccccc2)nnc1SCC(=O)Nc1cc(C)on1`, the viability in test [1] is 109% (inactive); in test [2] it was 114% (inactive); in test [3] it was 98.7% (inactive); in test [4] (setting [7]) it was 91%; in test [4] (setting [8]) it was 98.7%. The differential viability (reversal) in test [4] (H69AR cells + 2 uM doxorubicin) is 7.78% (inactive). For the same compound, the figures for the inhibition in test [5] and in test [6] were -5.06% (inactive) and -2.95% (inactive), respectively.
With `COCCNC(=O)NC(=O)COC(=O)Cc1ccc2c(c1)OCCO2`, the viability was 81% (inactive) in test [1]; 111% (inactive) in test [2]; 99.2% (inactive) in test [3]; 92.6% in test [4] (setting [7]); 99.2% in test [4] (setting [8]). In test [4] (H69AR cells + 2 uM doxorubicin), the differential viability (reversal) was 6.6% (inactive). Besides, the inhibition was -2.88% (inactive) in test [5] and 3.82% (inactive) in test [6].
With `COCCNC(=O)CN1CCC(NC(=O)Nc2ccc(C(F)(F)F)cc2)CC1`, the viability in test [1] is 92% (inactive); in test [2], 96.5% (inactive); in test [3] it was 102% (inactive); in test [4] (setting [7]), 93.5%; in test [4] (setting [8]) it was 102%. Besides, the differential viability (reversal) in test [4] (H69AR cells + 2 uM doxorubicin) is 8.66% (inactive). Moreover, the inhibition was -5.54% (inactive) in test [5] and 0.55% (inactive) in test [6].
